PMC2605016 (Structure (London, England : 1993), 2008)

Tests used:
[1] = biological target: 15N-CaM (Homo sapiens, UniProt P0DP23); assay: NMR titration of 15N-CaM with AQP0 peptides; assay type: binding, vertebrate; conditions: 25°C, pH 6.5, Ca^2+, data not shown
[2] = CaM pull-down assay with lens membranes; assay type: binding, lamb; conditions: Ca^2+ treated lens pellets, molar excess EGTA, data not shown
Outline: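 Lamb lens fiber-cell membranes (2mg/ml total protein) were incubated with recombinant vertebrate CaM (0.67mg/ml) in 10mM Tris pH 8.0, 10mM CaCl2 for 30 minutes at 37°C. Binding was stopped on ice, and free CaM was removed by centrifugation at 10,000xg with 4 pellet washes. Molar excess EGTA was then added to the Ca2+-treated pellets. CaM was detected by SDS-PAGE with silver staining and by western blot.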

[3] = biological target: calmodulin (CaM); assay: 15N-HSQC NMR titration of 15N-CaM; conditions: reference: unmodified AQP0CBD peptide, second binding event (1:2); sites S235

Q: Which “interaction of control peptide with CaM” value [1] does the source give for “AQP0loop: peptide corresponding to a cytosolic AQP0 loop, residues 148–158, negative control (TYDERRNGRLG)” here?
A: Its value is “no interaction”.

Q: Which “removal of membrane-bound CaM by EGTA” value [2] does the source give for O=C(O)CN(CCOCCOCCN(CC(=O)O)CC(=O)O)CC(=O)O [EGTA] here?
A: The value was “efficiently removed”.

Q: With “Aquaporin-0 (AQP0, MIP) 223-242 (from UniProt Q6J8I9) S235-P peptide, second binding event (1:2)” as the compound, how does the KD [3] read?
A: Its KD is “weaker; reference 6.5 ± 5.5 × 10−6”.
